Results gathered from unrelated publications.
Compare with care: the assays were run in different laboratories.
Target: Serine/threonine-protein kinase Nek11 (NEK11, Homo sapiens, UniProt Q8NG66)
One construct used (Q8NG66 1-645): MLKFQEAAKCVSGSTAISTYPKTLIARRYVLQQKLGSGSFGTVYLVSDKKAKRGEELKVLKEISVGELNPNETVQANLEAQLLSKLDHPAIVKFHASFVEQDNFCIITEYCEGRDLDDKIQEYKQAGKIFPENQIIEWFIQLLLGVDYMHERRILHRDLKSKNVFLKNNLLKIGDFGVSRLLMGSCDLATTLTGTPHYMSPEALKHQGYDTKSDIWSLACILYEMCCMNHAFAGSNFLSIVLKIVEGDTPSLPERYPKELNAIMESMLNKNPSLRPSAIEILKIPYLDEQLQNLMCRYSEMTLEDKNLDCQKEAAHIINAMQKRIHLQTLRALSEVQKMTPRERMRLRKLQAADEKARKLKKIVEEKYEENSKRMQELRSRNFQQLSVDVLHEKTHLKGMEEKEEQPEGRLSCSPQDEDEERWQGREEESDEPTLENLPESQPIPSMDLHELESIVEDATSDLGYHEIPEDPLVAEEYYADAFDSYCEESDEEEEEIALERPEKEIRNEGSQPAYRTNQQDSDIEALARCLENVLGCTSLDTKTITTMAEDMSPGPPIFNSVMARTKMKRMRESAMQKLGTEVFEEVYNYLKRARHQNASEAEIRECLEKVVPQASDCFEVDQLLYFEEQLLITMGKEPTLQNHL

SMILES	assay	conditions	remaining binding [%]
COc1ccc2c(c1)O[C@H](c1ccc(OC)c(OC)c1)C[C@@H]2NC(=O)C1(c2ccc3c(c2)OC(F)(F)O3)CC1	cell-free assay, competition with immobilised ligand	1 µM	88
O=C(Nc1c[nH]nc1C(=O)NC1CCNCC1)c1cc(F)cc(F)c1	binding, competition with immobilised ligand	1 µM	91
CC1CCCN1c1nccc(-c2cnn3ncccc23)n1 (centres unmarked)	binding	1 µM	100
Cc1cnc(Nc2ccc(C(=O)N3CCC(N4CCCC4)CC3)cc2)nc1-c1cc2ccccc2s1	binding, competition with immobilised ligand	1 µM	64
CS(=O)(=O)NCC[C@H](NC(=O)c1cncc2c1cnn2-c1ccc(F)cc1)c1ccnc(S(C)(=O)=O)c1	cell-free assay, competition with immobilised ligand	1 µM	100
CN(c1nccc(-c2cnn3ncccc23)n1)C1CC1	binding	1 µM	100
CNC(=O)[C@@H]1CC[C@@H](n2c(-c3ccc4cnccc4c3)nc3ccc(C(=O)NCc4cccc(C(N)=O)c4)cc32)C1	binding, competition with immobilised ligand	1 µM	100
Cc1cnn2ncc(-c3ccnc(N(C)C)n3)c2c1	binding	1 µM	98
O=C(c1ccc(Nc2nccc(-c3cc4ccccc4s3)n2)cc1)N1CCC(N2CCCC2)CC1	binding, competition with immobilised ligand	1 µM	78
Nc1ncc2c(n1)-c1c([nH]c3ccc(C#CC4CC4)cc13)CCCC2	binding, competition with immobilised ligand	1 µM	84
N[C@H]1CCN(c2nccc(-c3cnn4ncccc34)n2)C1	binding	1 µM	71
c1cncc(-c2cccc(Nc3nccc(NC4CCCCC4)n3)c2)c1	binding, competition with immobilised ligand	10 µM	100
Cc1cc(-n2nc(Cc3cc(F)cc(C(F)(F)F)c3)nc2C)ccc1C(N)=O	cell-free assay, competition with immobilised ligand	1 µM	100
COc1cnc(Nc2cccc(S(N)(=O)=O)c2)nc1N1CCN(c2ccccc2)CC1	binding, competition with immobilised ligand	1 µM	90
CC(=O)C1=C(C)N(c2cccc(C(F)(F)F)c2)C(=O)N[C@@H]1c1ccc(C#N)nc1	cell-free assay, competition with immobilised ligand	1 µM	100
CN(CCCC(F)(F)F)c1nccc(-c2cnn3ncccc23)n1	binding	1 µM	100
O=C(NCCCC1CCCCC1)c1ccc(CNC(=O)c2cnn(-c3ccccc3)c2C(F)(F)F)cc1	cell-free assay, competition with immobilised ligand	0.1 µM	100
F[C@@H]1CCN(c2nccc(-c3cnn4ncccc34)n2)C1	binding	1 µM	100
O=C(c1ccc(Nc2ncc(Cl)c(-c3cc4ccccc4s3)n2)cc1)N1CCC(N2CCCC2)CC1	binding, competition with immobilised ligand	1 µM	80
O=S(=O)(NC1CCC(c2cc(F)ccc2F)(S(=O)(=O)c2ccc(Cl)cc2)CC1)C(F)(F)F (centres unmarked)	cell-free assay, competition with immobilised ligand	1 µM	100
